Results on 14 compounds are retold here after ChEMBL document CHEMBL2150947, “Pyrazolopyridine inhibitors of B-Raf(V600E). Part 4: rational design and kinase selectivity profile of cell potent type II inhibitors” (Bioorg Med Chem Lett, 2012).

Assay [1] concerns the target T1, Serine/threonine-protein kinase B-raf (Homo sapiens, UniProt P15056, V600E). Nature of the assay: Inhibition of full length B-Raf V600E mutant.
Assay [2] deals with T1, Serine/threonine-protein kinase B-raf. The experiment in a line: Inhibition of B-Raf V600E mutant in human Malme-3M cells assessed as ERK phosphorylation. In kind it is cell-based. A digest of the protocol: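 Mechanistic cellular read-out: inhibition of basal ERK phosphorylation in Malme-3M melanoma cells; IC50 taken as the mean of at least two experiments.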

T1 sequence (P15056 2-766 V600E limits assumed): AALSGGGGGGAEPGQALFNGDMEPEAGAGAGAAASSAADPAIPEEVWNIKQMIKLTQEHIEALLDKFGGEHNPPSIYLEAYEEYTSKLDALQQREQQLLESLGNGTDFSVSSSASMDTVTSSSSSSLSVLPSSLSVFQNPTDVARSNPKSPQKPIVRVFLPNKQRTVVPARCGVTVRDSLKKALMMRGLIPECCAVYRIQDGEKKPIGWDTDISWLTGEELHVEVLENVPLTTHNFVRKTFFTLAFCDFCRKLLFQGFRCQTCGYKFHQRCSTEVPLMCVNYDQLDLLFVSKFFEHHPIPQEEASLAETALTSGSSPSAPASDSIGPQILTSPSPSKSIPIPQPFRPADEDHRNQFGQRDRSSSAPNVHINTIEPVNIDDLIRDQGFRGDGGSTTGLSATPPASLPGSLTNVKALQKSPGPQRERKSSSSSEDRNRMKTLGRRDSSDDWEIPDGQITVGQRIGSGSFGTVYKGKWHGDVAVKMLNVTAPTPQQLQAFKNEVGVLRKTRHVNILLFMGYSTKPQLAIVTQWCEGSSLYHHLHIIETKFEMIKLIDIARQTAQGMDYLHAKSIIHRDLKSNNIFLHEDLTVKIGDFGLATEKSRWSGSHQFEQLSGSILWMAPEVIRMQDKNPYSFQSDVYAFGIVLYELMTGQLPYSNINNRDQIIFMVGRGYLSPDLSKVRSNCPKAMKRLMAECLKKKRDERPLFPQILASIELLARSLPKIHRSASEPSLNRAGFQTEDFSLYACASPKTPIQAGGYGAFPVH

Regarding `CC(C)(C#N)c1cccc(C(=O)Nc2ccc(F)c(C(=O)Nc3cnc4[nH]ncc4c3)c2F)c1`, the IC50 (usually the midpoint of a concentration-inhibition curve) in assay [1] turned out to be 3.5 nM; in assay [2] it was 430 nM. For `COc1n[nH]c2ncc(NC(=O)c3c(F)ccc(NC(=O)c4ccccc4)c3F)cc12` the same measures were 39 nM and above 12000 nM. For the compound `COc1n[nH]c2ncc(NC(=O)c3c(F)ccc(NC(=O)c4cccc(C(C)(C)C#N)c4)c3F)cc12`, the IC50 in assay [2] came to 180 nM. As for `CC(C)(C#N)c1cccc(C(=O)Nc2ccc(F)c(C(=O)Nc3cnc4[nH]ccc4c3)c2F)c1`, the IC50 is 6.8 nM in assay [1] and 440 nM in assay [2]. As for `CC(C)(C#N)c1cccc(C(=O)Nc2ccc(F)c(C(=O)Nc3cnc4[nH]nc(C5CC5)c4c3)c2F)c1`, the IC50 in assay [1] is 3 nM; in assay [2], 520 nM. Regarding `COc1n[nH]c2ncc(NC(=O)c3cc(NC(=O)c4cccc(C(C)(C)C#N)c4)ccc3F)cc12`, the IC50 in assay [1] stood at 1 nM; in assay [2], 20 nM. In the case of `COc1n[nH]c2ncc(NC(=O)c3cccc(NC(=O)c4cccc(C(C)(C)C#N)c4)c3)cc12`, the IC50 in assay [1] came to 0.9 nM; in assay [2], 140 nM. The matching figures for `COc1n[nH]c2ncc(NC(=O)c3cccc(NC(=O)c4cccc(C(C)(C)C#N)c4)c3F)cc12`: 5.1 nM and 1800 nM. The matching figures for `COc1n[nH]c2ncc(NC(=O)c3cc(NC(=O)c4ccc(Cl)c(C(F)(F)F)c4)ccc3F)cc12`: 1.3 nM and 96 nM. In the case of `COc1n[nH]c2ncc(NC(=O)c3cc(NC(=O)c4cccc(C(C)(C)C#N)c4)ccc3Cl)cc12`, the IC50 is 1.2 nM in assay [1] and 22 nM in assay [2]. For `COc1n[nH]c2ncc(NC(=O)c3cc(NC(=O)c4cccc(C(C)(C)C#N)c4)ccc3C)cc12` the same measures were 1.9 nM and 18 nM. In the case of `COc1n[nH]c2ncc(NC(=O)c3cccc(C(=O)Nc4ccccc4)c3)cc12`, the IC50 in assay [1] was 80 nM; in assay [2], above 10000 nM.

On to `COc1n[nH]c2ncc(NC(=O)c3cc(C(=O)Nc4cccc(C(F)(F)F)c4)ccc3C)cc12`, for which the IC50 in assay [1] was found to be 6.6 nM; in assay [2] it was 52 nM. For `O=C(Nc1ccccc1)Nc1cccc(C(=O)Nc2cnc3[nH]ncc3c2)c1` the same measures were 0.7 nM and above 10000 nM.
